Laboratory results reported in ChEMBL document CHEMBL1138290 (J Med Chem, 2007).

Tests used:
Tubulin = Tubulin (Sus scrofa, UniProt P02554+P02550); assay: Inhibition of porcine brain tubulin polymerization
K562 = assay: Antiproliferative activity against human K562 cells after 48 hrs; type: functional, cell-based; settings: K562, 48 h
Procedure, shortened: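 Growth of K562 cells measured by counting cells with a hemocytometer after 48 h (2 days) of drug treatment. IC50 is the mean of at least three independent determinations.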

[1] = Antiproliferative activity against rat multidrug-resistant L12 cells after 48 hrs by XTT assay; type: functional, cell-based; settings: L1.2, 48 h
Procedure, shortened: (§1)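 XTT proliferation assay with 48 h incubation with test compound. Each experiment run at least in duplicate (n = 2). IC50 calculated by nonlinear regression of dose-response curves.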

L1210 = assay: Antiproliferative activity against mouse vincristine-resistant L1210 cells after 48 hrs by XTT assay; type: functional, cell-based; settings: L1210, 48 h; procedure, shortened: as §1
[2] = Antiproliferative activity against rat L12 cells after 48 hrs by XTT assay; type: functional, cell-based
[3] = Cell cycle arrest in KB/HeLa cells assessed as accumulation at G2/M phase after 24 hrs by flow cytometric analysis; type: functional, cell-based; settings: Homo sapiens
Procedure, shortened: (§2)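 Subconfluent KB/HeLa cells exposed to a range of compound concentrations for 24 h. Cell cycle phase distribution determined by flow cytometry. Experiments run at least in duplicate (n = 2).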

[4] = Cell cycle arrest in KB/HeLa cells assessed as accumulation at S phase at 100 nM after 24 hrs by flow cytometric analysis; type: functional, cell-based; settings: Homo sapiens; procedure, shortened: as §2
[5] = Cell cycle arrest in KB/HeLa cells assessed as accumulation at G2M phase at 100 nM after 24 hrs by flow cytometric analysis; type: functional, cell-based; settings: Homo sapiens; procedure, shortened: as §2
[6] = Cell cycle arrest in KB/HeLa cells assessed as accumulation at S phase at 31.6 nM after 24 hrs by flow cytometric analysis; type: functional, cell-based; settings: Homo sapiens; procedure, shortened: as §2
[7] = Cell cycle arrest in KB/HeLa cells assessed as accumulation at G2M phase at 31.6 nM after 24 hrs by flow cytometric analysis; type: functional, cell-based; settings: Homo sapiens; procedure, shortened: as §2
[8] = Cell cycle arrest in KB/HeLa cells assessed as accumulation at G2M phase at 10 nM after 24 hrs by flow cytometric analysis; type: functional, cell-based; settings: Homo sapiens; procedure, shortened: as §2
[9] = Cell cycle arrest in KB/HeLa cells assessed as accumulation at G1 phase at 100 nM after 24 hrs by flow cytometric analysis; type: functional, cell-based; settings: Homo sapiens; procedure, shortened: as §2
[10] = Cell cycle arrest in KB/HeLa cells assessed as accumulation at G2M phase at 1 nM after 24 hrs by flow cytometric analysis; type: functional, cell-based; settings: Homo sapiens; procedure, shortened: as §2
[11] = Cell cycle arrest in KB/HeLa cells assessed as accumulation at G1 phase at 3.16 nM after 24 hrs by flow cytometric analysis; type: functional, cell-based; settings: Homo sapiens; procedure, shortened: as §2
[12] = Cell cycle arrest in KB/HeLa cells assessed as accumulation at S phase at 3.16 nM after 24 hrs by flow cytometric analysis; type: functional, cell-based; settings: Homo sapiens; procedure, shortened: as §2
[13] = Cell cycle arrest in KB/HeLa cells assessed as accumulation at G1 phase at 1 nM after 24 hrs by flow cytometric analysis; type: functional, cell-based; settings: Homo sapiens; procedure, shortened: as §2
[14] = Cell cycle arrest in KB/HeLa cells assessed as accumulation at G1 phase at 316 nM after 24 hrs by flow cytometric analysis; type: functional, cell-based; settings: Homo sapiens; procedure, shortened: as §2
[15] = Cell cycle arrest in KB/HeLa cells assessed as accumulation at G1 phase at 31.6 nM after 24 hrs by flow cytometric analysis; type: functional, cell-based; settings: Homo sapiens; procedure, shortened: as §2
RKO = assay: Cytotoxicity against human RKO cells with ectopic-inducible expression of p27kip1 after 48 hrs by XTT assay; type: functional, cell-based; procedure, shortened: as §1
[16] = Cell cycle arrest in KB/HeLa cells assessed as accumulation at G2M phase at 3.16 nM after 24 hrs by flow cytometric analysis; type: functional, cell-based; settings: Homo sapiens
[17] = Cell cycle arrest in KB/HeLa cells assessed as accumulation at S phase at 316 nM after 24 hrs by flow cytometric analysis; type: functional, cell-based; settings: Homo sapiens; procedure, shortened: as §2
P388 [18] = assay: Antiproliferative activity against mouse adriamycin-resistant P388 cells after 48 hrs by XTT assay; type: functional, cell-based; settings: P388, 48 h; procedure, shortened: as §1
[19] = Cell cycle arrest in KB/HeLa cells assessed as accumulation at S phase at 10 nM after 24 hrs by flow cytometric analysis; type: functional, cell-based; settings: Homo sapiens; procedure, shortened: as §2
[20] = Cell cycle arrest in KB/HeLa cells assessed as accumulation at S phase at 1 nM after 24 hrs by flow cytometric analysis; type: functional, cell-based; settings: Homo sapiens; procedure, shortened: as §2
[21] = Cell cycle arrest in KB/HeLa cells assessed as accumulation at G1 phase at 10 nM after 24 hrs by flow cytometric analysis; type: functional, cell-based; settings: Homo sapiens; procedure, shortened: as §2
[22] = Cell cycle arrest in KB/HeLa cells assessed as accumulation at G2M phase at 316 nM after 24 hrs by flow cytometric analysis; type: functional, cell-based; settings: Homo sapiens; procedure, shortened: as §2
[23] = Cytotoxicity against human KB/HeLa cells after 48 hrs by XTT assay; type: functional, cell-based; procedure, shortened: as §1
P388 [24] = assay: Antiproliferative activity against mouse P388 cells after 48 hrs by XTT assay; type: functional, cell-based; settings: P388, 48 h; procedure, shortened: as §1
[25] = Cell cycle arrest in KB/HeLa cells assessed as accumulation at S phase at 0.1 nM after 24 hrs by flow cytometric analysis; type: functional, cell-based; settings: Homo sapiens; procedure, shortened: as §2
[26] = Cell cycle arrest in KB/HeLa cells assessed as accumulation at G2M phase at 0.1 nM after 24 hrs by flow cytometric analysis; type: functional, cell-based; settings: Homo sapiens; procedure, shortened: as §2
[27] = Cell cycle arrest in KB/HeLa cells assessed as accumulation at G1 phase at 0.1 nM after 24 hrs by flow cytometric analysis; type: functional, cell-based; settings: Homo sapiens; procedure, shortened: as §2
[28] = Cell cycle arrest in KB/HeLa cells assessed as accumulation at S phase at 0.3 nM after 24 hrs by flow cytometric analysis; type: functional, cell-based; settings: Homo sapiens; procedure, shortened: as §2
[29] = Cell cycle arrest in KB/HeLa cells assessed as accumulation at G2M phase at 0.3 nM after 24 hrs by flow cytometric analysis; type: functional, cell-based; settings: Homo sapiens; procedure, shortened: as §2
[30] = Cell cycle arrest in KB/HeLa cells assessed as accumulation at G1 phase at 0.3 nM after 24 hrs by flow cytometric analysis; type: functional, cell-based; settings: Homo sapiens; procedure, shortened: as §2

O=S(=O)(Oc1c2ccccc2cc2sccc12)c1ccccc1
IC50 (Tubulin): > 14000 nM
IC50 (K562): 800 nM

Nc1ccc(S(=O)(=O)Oc2c3ccccc3cc3sccc23)cc1
IC50 (Tubulin): 710 nM
IC50 (K562): 130 nM

COc1ccc(S(=O)(=O)Oc2c3cccc(Cl)c3cc3c(Cl)cccc23)cc1
IC50 (Tubulin): > 10000 nM
IC50 (K562): 1700 nM

COc1cc([N+](=O)[O-])ccc1S(=O)(=O)Oc1c2ccccc2cc2sccc12
IC50 (K562): 1400 nM

O=S(=O)(Oc1c2ccccc2cc2sccc12)c1ccc(NO)cc1
IC50 (K562): 400 nM

Cc1cccc(S(=O)(=O)Oc2c3ccccc3cc3sccc23)c1
IC50 (Tubulin): 740 nM
IC50 (K562): 530 nM

CN(C)c1ccc(S(=O)(=O)Oc2c3ccccc3cc3sccc23)cc1
IC50 (Tubulin): 940 nM
IC50 (K562): 80 nM

COc1ccc(S(=O)(=O)Oc2c3c(nc4ccccc24)CCCC3)cc1
IC50 (Tubulin): > 10000 nM
IC50 (K562): 830 nM

O=[N+]([O-])c1ccc(S(=O)(=O)Oc2c3ccccc3cc3sccc23)cc1
IC50 (Tubulin): > 14000 nM
IC50 (K562): 2300 nM

CC[C@]1(O)C[C@@H]2CN(CCc3c([nH]c4ccccc34)[C@@](C(=O)OC)(c3cc4c(cc3OC)N(C)[C@H]3[C@@](O)(C(N)=O)[C@H](O)[C@]5(CC)C=CCN6CC[C@]43[C@@H]65)C2)C1 [VINDESINE]
IC50 [1]: 260 nM
IC50 (L1210): > 5000 nM
IC50 [2]: 1 nM

CC(=O)O[C@H]1C(=O)[C@@]2(C)[C@H]([C@H](OC(=O)c3ccccc3)[C@]3(O)C[C@H](OC(=O)[C@H](O)[C@@H](NC(=O)c4ccccc4)c4ccccc4)C(C)=C1C3(C)C)[C@]1(OC(C)=O)CO[C@@H]1C[C@@H]2O [PACLITAXEL]
EC50 [3]: 49 nM
Activity [4]: 11%
Activity [5]: 87.8%
Activity [6]: 49.9%
Activity [7]: 19%
Activity [8]: 8.5%
Activity [9]: 1.2%
Activity [10]: 10.1%
Activity [11]: 63.6%
Activity [12]: 27%
Activity [13]: 63.2%
Activity [14]: 0.3%
Activity [15]: 31.1%
IC50 (RKO): > 3000 nM
IC50 [1]: 400 nM
IC50 (L1210): > 5000 nM
Activity [16]: 9.4%
Activity [17]: 8.9%
IC50 (P388 [18]): > 5000 nM
Activity [19]: 26.6%
Activity [20]: 26.7%
Activity [21]: 64.8%
Activity [22]: 90.8%
IC50 [23]: 10 nM

COc1cccc(S(=O)(=O)Oc2c3ccccc3cc3ccccc23)c1
IC50 (Tubulin): 390 nM
IC50 (K562): 480 nM

COc1ccc(S(=O)(=O)Oc2c3c(Cl)cccc3cc3cccc(Cl)c23)cc1
IC50 (Tubulin): > 10000 nM
IC50 (K562): 10000 nM

COC(=O)Nc1nc2cc(C(=O)c3cccs3)ccc2[nH]1 [NOCODAZOLE]
EC50 [3]: 91 nM
Activity [4]: 26.1%
IC50 (P388 [24]): 70 nM
Activity [5]: 51.4%
Activity [6]: 25.7%
Activity [7]: 9.9%
Activity [8]: 10%
Activity [9]: 22.3%
Activity [10]: 11.1%
Activity [11]: 64.6%
Activity [12]: 24.8%
Activity [13]: 65.2%
Activity [14]: 0.9%
Activity [15]: 64.4%
IC50 (RKO): > 14000 nM
IC50 [1]: 50 nM
Activity [16]: 10.6%
Activity [17]: 6%
IC50 (P388 [18]): 50 nM
IC50 [2]: 300 nM
Activity [19]: 25.7%
Activity [20]: 23.6%
Activity [21]: 64.2%
Activity [22]: 93.2%
IC50 [23]: 140 nM

COc1ccc(S(=O)(=O)Oc2c3ccccc3c(Cl)c3ccccc23)cc1
IC50 (K562): 350 nM

CC[C@]1(O)C[C@H]2CN(CCc3c([nH]c4ccccc34)[C@@](C(=O)OC)(c3cc4c(cc3OC)N(C=O)[C@H]3[C@@](O)(C(=O)OC)[C@H](OC(C)=O)[C@]5(CC)C=CCN6CC[C@]43[C@@H]65)C2)C1 [VINCRISTINE]
EC50 [3]: 2.4 nM
Activity [25]: 27.7%
Activity [4]: 4.8%
Activity [5]: 95.1%
Activity [6]: 7.2%
Activity [26]: 11.1%
Activity [7]: 92.6%
Activity [8]: 86.7%
Activity [9]: 0.2%
Activity [10]: 17.2%
Activity [11]: 6.5%
Activity [12]: 26%
Activity [27]: 61.2%
Activity [13]: 53.7%
Activity [14]: 0.2%
Activity [15]: 1%
Activity [28]: 24%
Activity [16]: 65.8%
Activity [17]: 5.9%
Activity [29]: 11.7%
Activity [19]: 13.1%
Activity [20]: 28.3%
Activity [21]: 0.5%
Activity [22]: 93.8%
Activity [30]: 64.5%

CNc1ccc(S(=O)(=O)Oc2c3ccccc3cc3sccc23)cc1
IC50 (Tubulin): 290 nM
IC50 (K562): 50 nM

Cc1ccc(S(=O)(=O)Oc2c3ccccc3cc3sccc23)cc1
IC50 (Tubulin): 1050 nM
IC50 (K562): 440 nM

COc1ccc(S(=O)(=O)Oc2c3ccccc3cc3sccc23)cc1OC
IC50 (Tubulin): 1270 nM
IC50 (K562): 170 nM

COc1cc(N)ccc1S(=O)(=O)Oc1c2ccccc2cc2sccc12
IC50 (K562): 280 nM

COc1ccc(C=C2c3ccccc3C(=O)c3ccccc32)cc1O
EC50 [3]: 200 nM

COc1cccc(S(=O)(=O)Oc2c3ccccc3cc3sccc23)c1
IC50 (Tubulin): 290 nM
IC50 (K562): 250 nM

COc1cc2c(c(OC)c1OC)-c1ccc(OC)c(=O)cc1[C@@H](NC(C)=O)CC2 [COLCHICINE]
EC50 [3]: 14 nM
Activity [4]: 5.1%
Activity [5]: 94.7%
Activity [6]: 11.9%
Activity [7]: 87.6%
Activity [8]: 32.1%
Activity [9]: 0.3%
Activity [10]: 10%
Activity [11]: 64.3%
Activity [12]: 25.1%
Activity [13]: 64.7%
Activity [14]: 0.3%
Activity [15]: 0.5%
IC50 (RKO): > 14000 nM
Activity [28]: 26.6%
Activity [17]: 5.2%
Activity [29]: 10.1%
Activity [19]: 35.7%
Activity [20]: 25.4%
Activity [21]: 32.2%
Activity [22]: 94.5%
Activity [30]: 63.3%
IC50 [23]: 30 nM
